Calls of active or inactive are those of the source. No cut-off for these calls is given here.
Legend:
dengue virus type 2 [1] = experiment: Antiviral activity against DENV-2 NGC-N infected in Stat1-/- mouse assessed as improvement in mouse survival by measuring median survival time at 4 mg/kg, po dosed 8 hrs after infection and ending at day 6 after infection (8 hrs delay) (reference value: 10 days); type: functional
dengue virus type 2 [2] = experiment: Antiviral activity against Dengue virus 2 infected in human BE(2)-C cells assessed as NS3 protein expression at 0.78 uM incubated for 48 hrs by Western blot analysis (reference value: 100%); type: functional
Summary of the method: (§1)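 BE(2)C neuroblastoma cells in RPMI 1640 with 10% FBS were infected with DENV-2 PL046 at MOI 0.1 for 48 h, without or with compound at increasing concentrations. NS3 was immunoblotted with actin as loading control. The NS3:actin densitometry ratio was expressed as % of the DMSO control. Mean ± SD of 3 independent experiments.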

dengue virus type 2 [3] = experiment: Antiviral activity against Dengue virus 2 infected in human BE(2)-C cells assessed as NS3 protein expression at 6.25 uM treated during 0 to 3 hrs post infection by Western blot analysis (reference value: 100%); type: functional
Summary of the method: (§2)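 Time-of-addition design: BE(2)C cells were infected with DENV-2 or ZIKV at MOI 1. Compound at 3.125 or 6.25 μM was present either during adsorption (0–3 hpi) or afterward (3–24 hpi). Viral protein was immunoblotted against actin, with the ratio as % of the solvent control.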

Zika virus [4] = experiment: Antiviral activity against Zika virus infected in human BE(2)-C cells assessed as reduction in viral entry at 3.125 to 6.25 uM incubated for 90 mins by plaque-forming assay; type: functional, organism-based
Summary of the method: (§3)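 Virus entry: BE(2)C cells were incubated with DENV-2 or ZIKV for 90 min at 4 °C and washed cold. Cells were then treated with 3.125 or 6.25 μM compound at 37 °C for 1 h. Non-internalized virus was inactivated with 0.1 M glycine, pH 3, for 5 min. Cells were lysed by needle passage, and internalized virus was titrated by plaque assay. Mean ± SD, n = 3.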

Zika virus [5] = experiment: Antiviral activity against Zika virus infected in human BE(2)-C cells assessed as NS3 protein expression at 0.39 uM incubated for 48 hrs by Western blot analysis (reference value: 100%); type: functional
Summary of the method: (§4)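 BE(2)C cells were infected with ZIKV PRVABC59 at MOI 0.1 for 48 h, with or without compound at increasing concentrations. Viral protein was immunoblotted with actin as loading control. The band-density ratio was given as % of the solvent control. Mean ± SD, 3 independent experiments.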

Zika virus [6] = experiment: Antiviral activity against Zika virus infected in human HMC3 cells assessed as reduction in viral progeny production at 1.56 to 12.5 uM incubated for 48 hrs by Virus titer assay; type: functional, organism-based
Summary of the method: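 HMC3 microglia were grown in MEM with 10% FBS and infected with ZIKV PRVABC59 (MOI 0.1) for 48 h at the specified concentrations. Viral protein was read by immunofluorescence with Hoechst nuclear stain. Infectious progeny was titred by plaque assay on Vero cells (log PFU/mL). DMSO served as the solvent control.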

dengue virus type 2 [7] = experiment: Antiviral activity against DENV-2 NGC-N infected in Stat1-/- mouse assessed as reduction in viral load at 4 to 8mg/kg/day, po dosed immediately following viral infection followed by daily dosing for 3 day; type: functional, organism-based
Summary of the method: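 Stat1-/- mice infected with DENV-2 NGC-N (1x10⁵ PFU iv) or ZIKV PRVABC59 (5x10⁴ PFU sc, footpad), with oral dosing or PBS starting immediately. Serum was taken from the submandibular vein on day 3 post-infection. Viremia was measured by plaque assay and reported as individual values and mean; n = 5.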

dengue virus type 2 [8] = experiment: Antiviral activity against Dengue virus 2 infected in human BE(2)-C cells assessed as NS3 protein expression at 6.25 uM treated during 3 to 24 hrs post infection by Western blot analysis (reference value: 100%); type: functional; summary of the method: as §2
Zika virus [9] = experiment: Antiviral activity against Zika virus infected in human BE(2)-C cells assessed as NS3 protein expression at 6.25 uM treated during 0 to 3 hrs post infection by Western blot analysis (reference value: 100%); type: functional; summary of the method: as §2
Zika virus [10] = experiment: Antiviral activity against Zika virus infected in human BE(2)-C cells assessed as NS3 protein expression at 12.5 uM incubated for 48 hrs by Western blot analysis (reference value: 100%); type: functional; summary of the method: as §4
Zika virus [11] = conditions: 3.125 to 6.25 uM
Zika virus [12] = experiment: Antiviral activity against Zika virus infected in human BE(2)-C cells assessed as reduction in viral entry at 3.125 to 6.25 uM incubated for 90 mins by plaque-forming assay relative to control; type: functional; parameters: scale not given: the % may be the effect or the level left; summary of the method: as §3
dengue virus type 2 [13] = experiment: Antiviral activity against Dengue virus 2 infected in human BE(2)-C cells assessed as NS3 protein expression at 1.56 uM incubated for 48 hrs by Western blot analysis (reference value: 100%); type: functional; summary of the method: as §1
Influenza A virus = experiment: Antiviral activity of Influenza A virus (H1N1) infected in human HMC3 cells assessed as reduction in nucleoprotein protein expression at 0.781 to 12.5 uM incubated for 24 hrs by immunofluorescence microscopy; type: functional, organism-based
Zika virus [14] = experiment: Antiviral activity against Zika virus infected in human BE(2)-C cells assessed as NS3 protein expression at 3.125 uM incubated for 48 hrs by Western blot analysis (reference value: 100%); type: functional; summary of the method: as §4
Zika virus [15] = experiment: Antiviral activity against Zika virus infected in human BE(2)-C cells assessed as NS3 protein expression at 6.25 uM treated during 3 to 24 hrs post infection by Western blot analysis (reference value: 100%); type: functional; summary of the method: as §2
dengue virus type 2 [16] = experiment: Antiviral activity against DENV-2 NGC-N infected in Stat1-/- mouse assessed as effect on overall mouse survival at 2 to 8 mg/kg/day, po dosed immediately following viral infection followed by daily dosing for 6 days; type: functional, organism-based
dengue virus type 2 [17] = experiment: Antiviral activity against eGFP-fused Dengue virus 2 infected in human BE(2)-C cells assessed as viral infection level by measuring intensity of eGFP emission from infected cells at 3.13 uM incubated for 24 hrs relative to control; type: functional
Summary of the method: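 BE(2)C cells, in RPMI 1640 with 10% FBS, were infected with DENV-2-eGFP reporter virus (MOI 1) for 24 h with or without compound, using DMSO as solvent control. Cells were fixed in 4% paraformaldehyde and stained with Hoechst, then imaged by high-content analysis. eGFP intensity per cell number is given as % of solvent control. Values are means of 3 experiments.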

BE(2)-C = experiment: Cytotoxicity against human BE(2)-C cells assessed as reduction in cell viability up to 12.5 uM incubated overnight by LDH assay relative to control; type: cell-based
Summary of the method: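 BE(2)C cells (RPMI 1640, 10% FBS) exposed overnight to compound at concentrations up to 12.5 μM; XTT (proliferation) or LDH release (cytotoxicity) read by absorbance at 490 nm. Values normalized to solvent control (%), mean ± SD of 3 independent experiments.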

dengue virus type 2 [18] = experiment: Antiviral activity against DENV-2 NGC-N infected in Stat1-/- mouse assessed as overall mouse survival at 4 mg/kg, po dosed immediately following viral infection followed by daily dosing for 6 days (reference value: 0%); type: functional; conditions: 144 h
dengue virus type 2 [19] = experiment: Antiviral activity against Dengue virus 2 infected in human HMC3 cells assessed as reduction in NS3 protein expression at 1.56 to 12.5 uM incubated for 24 hrs by immunofluorescence microscopy; type: functional, organism-based

COc1ccc(S(=O)(=O)N(CCCC(=O)C2CCCCCC2)c2ccccc2)cc1
MST (dengue virus type 2 [1]): 22 days | Activity (dengue virus type 2 [2]): 85.4% | Activity (dengue virus type 2 [3]): 27.3% | Activity (Zika virus [4]): Dose-dependent effect | Activity (Zika virus [5]): 97.7% | Activity (Zika virus [6]): Active | Activity (dengue virus type 2 [7]): Active | Activity (dengue virus type 2 [8]): 55.3% | Activity (Zika virus [9]): 20.1% | Activity (Zika virus [10]): 0.1% | inhibition (Zika virus [11]): inactive | Activity (Zika virus [12]): 80% | Activity (dengue virus type 2 [13]): 75.2% | Activity (Influenza A virus): Active | Activity (Zika virus [14]): 49.7% | Activity (Zika virus [15]): 79.5% | Activity (dengue virus type 2 [16]): inactive | Activity (dengue virus type 2 [17]): 9.6% | Activity (BE(2)-C): Non-Toxic | survival at 4 mg/kg (dengue virus type 2 [18]): 60% | Activity (dengue virus type 2 [19]): Active
